# High-throughput results (PubChem)
# Rows were chosen to be rich in hits. Some 0.95% of all compounds tested hit in one or more screens of this group.
# CSN inh: inhibitors of CSN-mediated cullin deneddylation, primary screen, biochemical, fluorescence polarization, uHTS. actives 0.38% (n = 360,000). COP9 signalosome complex subunit 5 (Homo sapiens), Q92905. AID 651999, 2013. inhibition, % at 12.5 µM. Purified CSN, SCF-Nedd8-OG deneddylation;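 active means pattern-corrected inhibition above about 35%, with an unprinted fluorescence ratio check between 0.5 and 1.5, limit read from the data, passing the limit was not always enough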;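 further: 0% = enzyme with substrate and 100% = substrate without enzyme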
#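 Assay system: HEK293T-derived human Csn5 enzyme; quantity: 0.24 nM enzyme; medium: Tris/NaCl/DTT buffer, pH 7.5; also added: substrate SCFSkp2-Nedd8OG, 10 nM; doses: 12.5 µM compound; schedule: 90 min reaction at room temperature; signal: FP; read-out: % inhibition of substrate cleavage by Csn5; benchmarks: substrate-only high control, full reaction low control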
# ASAP1 GAP inh: inhibitors of human ASAP1 ArfGAP activity, primary screen, biochemical, fluorescence polarization | AID 624377, 2012 | Arf-GAP with SH3 domain, ANK repeat and PH domain-containing protein 1 (Homo sapiens), … | inhibition, % at 16.5 µM | actives 0.19% (n = 360,000) | ASAP1-stimulated ARF1 GTP hydrolysis, GDP FP detection; in the data active means inhibition above about 25%;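 further: 0% = vehicle with enzyme and substrate and 100% = no enzyme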
# Target sequence (Q9ULH1 325-724 limits assumed): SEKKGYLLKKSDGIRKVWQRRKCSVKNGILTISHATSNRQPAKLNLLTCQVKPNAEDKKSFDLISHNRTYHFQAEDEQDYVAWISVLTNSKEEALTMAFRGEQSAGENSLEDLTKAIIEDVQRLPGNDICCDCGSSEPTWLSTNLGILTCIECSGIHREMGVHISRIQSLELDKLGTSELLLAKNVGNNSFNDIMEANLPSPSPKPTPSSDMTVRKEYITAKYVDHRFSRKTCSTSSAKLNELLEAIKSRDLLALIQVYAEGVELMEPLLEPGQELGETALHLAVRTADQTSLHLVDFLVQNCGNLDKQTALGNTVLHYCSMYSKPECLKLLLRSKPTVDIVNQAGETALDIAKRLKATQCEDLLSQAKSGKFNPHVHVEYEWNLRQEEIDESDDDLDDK
# ARFGAP1 inh: inhibitors of rat ARFGAP1 GAP activity, primary screen, biochemical, fluorescence polarization, GDP tracer; ADP-ribosylation factor GTPase-activating protein 1 (Rattus norvegicus), Q62848; Arfgap1-stimulated ARF1 GTP hydrolysis, GDP FP detection; inhibition, % at 16.5 µM; actives 0.26% (n = 360,000);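 active means inhibition above a per-plate limit, mean inhibition of low control wells plus 3 SD, cut at about 25% in these data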;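 further: 0% = DMSO wells with enzyme and 100% = wells lacking Arfgap1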
# Target sequence (Q62848 1-136 limits assumed): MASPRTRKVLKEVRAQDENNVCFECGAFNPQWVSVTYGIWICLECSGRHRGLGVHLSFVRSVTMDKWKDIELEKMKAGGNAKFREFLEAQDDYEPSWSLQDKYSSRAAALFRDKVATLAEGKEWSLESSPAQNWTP
#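 Assay system: purified rat His6-Arfgap1 residues 1-136 (GAP domain); Reagent: human Δ17 ARF1 bound to GTP; Dosing: 16.5 µM single point, 1.26% DMSO; Times: GTP hydrolysis reaction 2 h at 25 °C; Signal: FP, GDP Alexa 633 tracer displaced from anti-GDP antibody, 620/688 nm; Measure: % inhibition from polarization.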
# HNF4A DNA FP: change in binding of human HNF4A to DNA, primary screen, biochemical, fluorescence polarization, FITC-DNA | Hepatocyte nuclear factor 4-alpha (Homo sapiens), P41235 | 1 h | activity change, % at 10 µM | actives 0.3% (n = 360,000); in the data active means activity change above about 30%, passing the limit was not always enough
# ARFGAP1 inh conf: ARFGAP1 inhibitor hit confirmation, biochemical, fluorescence polarization, triplicate; inhibition, % at 16.5 µM; actives 30% (n = 890); ARFGAP1-stimulated ARF1 GTP hydrolysis, GDP tracer FP; shares compounds with ARFGAP1 inh;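 active means average inhibition over triplicates above the hit cutoff set in the earlier primary screen, cut at about 25% in these data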;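 further: 0% = Arfgap1 plus ARF1-GTP with DMSO and 100% = wells lacking Arfgap1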
# * hit, by the source's call; nt = no result shown; + = active, no number.
SMILES,CSN inh,ASAP1 GAP inh,ARFGAP1 inh,HNF4A DNA FP,ARFGAP1 inh conf
O=C(CNC(=O)c1ccc(Br)o1)Nc1cccc(-c2cnc3ccccc3n2)c1,1,-6,25*,-1,4
Cc1cc(C)n(-c2ccnc3cc(Cl)ccc23)n1,-1,-5,12,1,nt
c1ccc(CN2CCN(CCCNc3ccc4nnc(-c5ccccc5)n4n3)CC2)cc1,5,nt,nt,-2,nt
Cc1nnsc1SCCNC(=O)c1c(F)cccc1F,-6,-22,-4,-1,nt
O=C(NCc1ccccc1Cl)c1ccc(NC2=NC3CS(=O)(=O)CC3S2)cc1 (stereo not drawn),-2,9,27*,2,0
Cc1ccc2nc(SCC(=O)c3ccc(Cl)cc3)nc(=O)n2c1,2,16,27*,0,50*
Brc1ccc(-c2noc3c2-c2nc(-c4ccccc4)sc2CC3)cc1,2,15,27*,0,-1
O=C(N/N=C/c1cc(Br)ccc1O)Nc1ccccc1,-4,5,25*,2,14
O=C(N/N=C/c1ccncc1)c1ccc(NC(=O)c2ccc(Cl)cc2)cc1,12,13,17,6,nt
O=C(c1ccncc1)N1CCN(S(=O)(=O)c2cccc(Cl)c2)CC1,-7,-7,27*,-3,0
CC(=O)C1C(c2ccccc2)c2c(n[nH]c2C)CC1(C)O (stereo not drawn),4,3,-15,5,nt
CC(=O)Nc1cc(-c2ccc(N3CCN(C)CC3)cc2)cn2c(-c3ccccc3)cnc12,6,6,6,12,nt
O=C(O)CCC(=O)Nc1cccc(C(=O)Nc2cccc(Cl)c2)c1,-4,4,63*,-3,0
COc1ccc(-n2cc(CN(C)C(C)c3ccncn3)c(-c3cccc(F)c3)n2)cc1 (stereo not drawn),3,7,27*,1,4
Cc1ccc(CSc2ncnc3ccccc23)cc1,3,1,25*,1,-2
O=C1NC(c2ccccc2)=C(c2nc3ccccc3s2)C(c2ccc(F)cc2)N1 (stereo not drawn),3,11,32*,2,2
CCCc1cc2c(OC)ccc(O)c2c(=O)n1C,nt,0,0,nt,nt
O=C(NCCc1ccccc1)C(=O)NCC1OCCN1S(=O)(=O)c1ccc(F)cc1 (stereo not drawn),-5,9,-8,6,nt
COc1cccc(/C=N/NC(=O)c2ccc(-c3ccccc3)cc2)c1O,3,-3,37*,0,30*
COc1ccccc1Cc1c(-c2ccc(Cl)cc2)nc2ccc(C)cn12,nt,-5,-3,nt,nt
CCCCn1c(N)c(N(CCC(C)C)C(=O)c2c(CC)noc2C)c(=O)[nH]c1=O,2,-11,7,3,nt
Cc1ccc(NC(=O)CN(C)C(=O)c2ccc(Sc3nncn3C)c([N+](=O)[O-])c2)cc1,-1,3,+,-1,-3
CSCCC(c1nc2ccccc2[nH]1)n1c(-c2cc(C(F)(F)F)cc(C(F)(F)F)c2)nc2ccccc21 (stereo not drawn),2,-9,3,1,nt
O=C(Nc1cc([N+](=O)[O-])ccc1Cl)c1cccnc1,-2,-10,25*,-4,4
Cc1nc(CSc2ccc(Cl)cc2)cc(N2CC(C)OC(C)C2)n1 (stereo not drawn),-13,-10,25*,-3,5
SMILES,CSN inh,ASAP1 GAP inh,ARFGAP1 inh,HNF4A DNA FP,ARFGAP1 inh conf
CCCc1cc(=O)[nH]c(SCC(=O)N2CCN(S(=O)(=O)c3ccc4ccccc4c3)CC2)n1,-9,7,25*,-1,-2
Cc1cc(=O)c2ccccc2n1Cc1ccccc1,-3,-12,1,0,nt
CCN1C(=O)c2cccc3c(NC(=O)c4ccccc4)ccc1c23,-3,4,6,2,nt
OCCOCCNc1ncnc2sc(-c3ccccc3)cc12,0,3,36*,3,1
CCN=C1NC(c2ccccc2C(F)(F)F)C(C(=O)OC)=C(C)N1Cc1ccc(C(F)(F)F)cc1 (stereo not drawn),nt,9,8,nt,nt
CC(=O)Nc1ccc(NC(=O)CSc2ccc(C(F)(F)F)cc2[N+](=O)[O-])cc1,-5,7,-4,2,nt
NC1=NC(=O)/C(=C/c2cccc(-c3ccc(S(N)(=O)=O)cc3)c2)S1,1,-3,28*,5,5
CCCCCCCCN1C(=O)[C@@H](CC(=O)N2CCC(c3ccccc3)CC2)C[C@@]2(C(=O)OC)C1=C[C@H](C1CCCC1)O[C@@H]2C,nt,8,13,nt,nt
CCCOC(=O)c1ccc(Oc2cn[nH]c2-c2ccc(OC)cc2O)cc1,5,12,30*,-2,21
CCn1c(CNC(=O)c2cccs2)nnc1SCC(=O)Nc1ccc(Cl)cc1,-6,2,31*,4,-3
CS(=O)(=O)N1CCN(C(=O)COc2ccccc2)CC1,-3,-1,25*,-2,-1
O=C(Cn1nnc2ccccc21)Nc1ccccc1[N+](=O)[O-],-1,22,5,3,nt
O=C(N/N=C/C(Br)=C/c1ccccc1)c1ccncc1,2,-10,3,2,nt
Cc1ccc(S(=O)(=O)Nc2ccc(N3CCOCC3)cc2)cc1C,-1,-1,-2,-1,nt
CCCC(=O)N1CCCC1(C)C(=O)Nc1ccc(-n2cccc2)cc1 (stereo not drawn),5,-3,25*,1,-7
CN(Cc1ccccc1)C(=O)CN1CCN(S(=O)(=O)c2ccccc2F)CC1,1,-2,36*,-1,5
Cc1ccc2nc(SCC(=O)Nc3cccc(Cl)c3)nc(=O)n2c1,0,17,31*,3,50*
COc1ccc(OC)c(C2=CC(=O)C[C@H](c3ccc4c(c3)OCO4)C2)c1,-4,17,6,-2,nt
Cc1c(O)ccc2c(O)c(NC(=O)c3ccc4c(c3)CCC(C)(C)O4)c(=O)oc12,4,2,40*,-1,1
CCN1CCN(c2ccc(S(=O)(=O)N3CCCCC3)cc2NC(=O)/C=C/c2ccc(OC)c(OC)c2)CC1,3,19,30*,-3,45*
